Test results reported in ChEMBL document CHEMBL5058577, “EUbOPEN Chemogenomics Library 2 (Multiplex)” (2022).

Test system: Fibroblast
Experiment: Multiplex assay against human fibroblast
Assay type: toxicity, cell-based
Method in brief: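 Tubulin, mitochondrial-mass and membrane-permeability phenotypes are per cents of healthy-nucleus cells. Cells were gated by CellPathfinder machine learning into Hoechst high-intensity objects or normal cells, normal cells into healthy, pyknosed or fragmented nuclei, and pyknosed cells into mitotic or apoptotic. Before that, live cells stained at seeding with Hoechst33342, BioTracker Green Microtubule Cytoskeleton Dye, MitoTracker Red and Annexin V Alexa Fluor 680 were imaged on a CQ1 microscope at 37°C and 5% CO2 after compound addition.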

[1] = 12 h, 1 µM, compound concentration 1 uM, replicate 1
[2] = 12 h, 1 µM, compound concentration 1 uM, replicate 2
[3] = 12 h, 10 µM, compound concentration 10 uM, replicate 1
[4] = 12 h, 10 µM, compound concentration 10 uM, replicate 2
[5] = 24 h, 1 µM, compound concentration 1 uM, replicate 1
[6] = 24 h, 1 µM, compound concentration 1 uM, replicate 2
[7] = 24 h, 10 µM, compound concentration 10 uM, replicate 1
[8] = 24 h, 10 µM, compound concentration 10 uM, replicate 2
[9] = 48 h, 1 µM, compound concentration 1 uM, replicate 1
[10] = 48 h, 1 µM, compound concentration 1 uM, replicate 2
[11] = 48 h, 10 µM, compound concentration 10 uM, replicate 1
[12] = 48 h, 10 µM, compound concentration 10 uM, replicate 2

Which “Population Apoptotic (%)” value [1] does the source give for CCCC(CCC)C(=O)O [VALPROIC ACID] here?
The value was 42%.

And the “Population Fragmented Nuclei (%)” value [1]?
Its value is 13%.

And the “Population Healthy Nuclei (%)” value [1]?
The value was 65%.

What about the “Population Hoechst High Intensity Objects (%)” value [1] of the same compound?
The value was 3%.

And the “Population Membrane Permeable-Phenotype (%)” value [1]?
The value was 2%.

And the “Population Mitochondria Different-Phenotype (%)” value [1]?
Its value is 2%.

What about the “Population Mitotic Cells (%)” value [1] of the same compound?
Its value is 57%.

And the “Population Normal (%)” value [1]?
The value was 96%.

What about the “Population Pyknosed Nuclei (%)” value [1] of the same compound?
Its value is 21%.

And the “Population Tubulin-Different-Phenotype (%)” value [1]?
The value was 27%.

What about the “Population Apoptotic (%)” value [2] of the same compound?
The value was 57%.

And the “Population Fragmented Nuclei (%)” value [2]?
Its value is 20%.

And the “Population Healthy Nuclei (%)” value [2]?
Its value is 47%.

And the “Population Hoechst High Intensity Objects (%)” value [2]?
Its value is 8%.

What about the “Population Membrane Permeable-Phenotype (%)” value [2] of the same compound?
The value was 10%.

What about the “Population Mitochondria Different-Phenotype (%)” value [2] of the same compound?
Its value is 14%.

What about the “Population Mitotic Cells (%)” value [2] of the same compound?
Its value is 42%.

And the “Population Normal (%)” value [2]?
The value was 91%.

And the “Population Pyknosed Nuclei (%)” value [2]?
The value was 31%.

And the “Population Tubulin-Different-Phenotype (%)” value [2]?
Its value is 49%.

And the “Population Apoptotic (%)” value [3]?
Its value is 30%.

And the “Population Fragmented Nuclei (%)” value [3]?
The value was 29%.

And the “Population Healthy Nuclei (%)” value [3]?
The value was 60%.

And the “Population Hoechst High Intensity Objects (%)” value [3]?
The value was 4%.

What about the “Population Membrane Permeable-Phenotype (%)” value [3] of the same compound?
The value was 1%.

And the “Population Mitochondria Different-Phenotype (%)” value [3]?
The value was 3%.

What about the “Population Mitotic Cells (%)” value [3] of the same compound?
Its value is 70%.

What about the “Population Normal (%)” value [3] of the same compound?
Its value is 95%.

And the “Population Pyknosed Nuclei (%)” value [3]?
Its value is 9%.

And the “Population Tubulin-Different-Phenotype (%)” value [3]?
Its value is 16%.

And the “Population Apoptotic (%)” value [4]?
The value was 43%.

And the “Population Fragmented Nuclei (%)” value [4]?
The value was 16%.

What about the “Population Healthy Nuclei (%)” value [4] of the same compound?
The value was 53%.

And the “Population Hoechst High Intensity Objects (%)” value [4]?
The value was 2%.

What about the “Population Membrane Permeable-Phenotype (%)” value [4] of the same compound?
Its value is 4%.

What about the “Population Mitochondria Different-Phenotype (%)” value [4] of the same compound?
Its value is 8%.

What about the “Population Mitotic Cells (%)” value [4] of the same compound?
The value was 56%.

What about the “Population Normal (%)” value [4] of the same compound?
The value was 97%.

What about the “Population Pyknosed Nuclei (%)” value [4] of the same compound?
The value was 30%.

What about the “Population Tubulin-Different-Phenotype (%)” value [4] of the same compound?
The value was 41%.

And the “Population Apoptotic (%)” value [5]?
The value was 42%.

And the “Population Fragmented Nuclei (%)” value [5]?
The value was 11%.

And the “Population Healthy Nuclei (%)” value [5]?
The value was 69%.

What about the “Population Hoechst High Intensity Objects (%)” value [5] of the same compound?
Its value is 5%.

What about the “Population Membrane Permeable-Phenotype (%)” value [5] of the same compound?
The value was 1%.

And the “Population Mitochondria Different-Phenotype (%)” value [5]?
Its value is 2%.

And the “Population Mitotic Cells (%)” value [5]?
Its value is 57%.

And the “Population Normal (%)” value [5]?
Its value is 95%.

And the “Population Pyknosed Nuclei (%)” value [5]?
Its value is 19%.

What about the “Population Tubulin-Different-Phenotype (%)” value [5] of the same compound?
Its value is 22%.

What about the “Population Apoptotic (%)” value [6] of the same compound?
The value was 48%.

What about the “Population Fragmented Nuclei (%)” value [6] of the same compound?
Its value is 22%.

What about the “Population Healthy Nuclei (%)” value [6] of the same compound?
Its value is 53%.

And the “Population Hoechst High Intensity Objects (%)” value [6]?
Its value is 7%.

And the “Population Membrane Permeable-Phenotype (%)” value [6]?
The value was 3%.

What about the “Population Mitochondria Different-Phenotype (%)” value [6] of the same compound?
The value was 7%.

And the “Population Mitotic Cells (%)” value [6]?
The value was 51%.

What about the “Population Normal (%)” value [6] of the same compound?
The value was 92%.

And the “Population Pyknosed Nuclei (%)” value [6]?
The value was 24%.

What about the “Population Tubulin-Different-Phenotype (%)” value [6] of the same compound?
The value was 54%.

What about the “Population Apoptotic (%)” value [7] of the same compound?
The value was 50%.

And the “Population Fragmented Nuclei (%)” value [7]?
Its value is 27%.

What about the “Population Healthy Nuclei (%)” value [7] of the same compound?
The value was 66%.

What about the “Population Hoechst High Intensity Objects (%)” value [7] of the same compound?
Its value is 6%.

What about the “Population Membrane Permeable-Phenotype (%)” value [7] of the same compound?
The value was 0%.

What about the “Population Mitochondria Different-Phenotype (%)” value [7] of the same compound?
Its value is 1%.

And the “Population Mitotic Cells (%)” value [7]?
Its value is 50%.

And the “Population Normal (%)” value [7]?
The value was 93%.

And the “Population Pyknosed Nuclei (%)” value [7]?
The value was 5%.

What about the “Population Tubulin-Different-Phenotype (%)” value [7] of the same compound?
The value was 21%.

What about the “Population Apoptotic (%)” value [8] of the same compound?
Its value is 38%.

And the “Population Fragmented Nuclei (%)” value [8]?
The value was 30%.

What about the “Population Healthy Nuclei (%)” value [8] of the same compound?
The value was 46%.

And the “Population Hoechst High Intensity Objects (%)” value [8]?
Its value is 3%.

And the “Population Membrane Permeable-Phenotype (%)” value [8]?
The value was 5%.

What about the “Population Mitochondria Different-Phenotype (%)” value [8] of the same compound?
Its value is 4%.

And the “Population Mitotic Cells (%)” value [8]?
The value was 61%.

What about the “Population Normal (%)” value [8] of the same compound?
The value was 96%.

What about the “Population Pyknosed Nuclei (%)” value [8] of the same compound?
The value was 23%.

What about the “Population Tubulin-Different-Phenotype (%)” value [8] of the same compound?
The value was 41%.

What about the “Population Apoptotic (%)” value [9] of the same compound?
The value was 55%.

What about the “Population Fragmented Nuclei (%)” value [9] of the same compound?
Its value is 18%.

What about the “Population Healthy Nuclei (%)” value [9] of the same compound?
Its value is 66%.

What about the “Population Hoechst High Intensity Objects (%)” value [9] of the same compound?
The value was 7%.

What about the “Population Membrane Permeable-Phenotype (%)” value [9] of the same compound?
Its value is 0%.

What about the “Population Mitochondria Different-Phenotype (%)” value [9] of the same compound?
Its value is 1%.

And the “Population Mitotic Cells (%)” value [9]?
The value was 44%.

What about the “Population Normal (%)” value [9] of the same compound?
The value was 92%.

What about the “Population Pyknosed Nuclei (%)” value [9] of the same compound?
The value was 14%.

And the “Population Tubulin-Different-Phenotype (%)” value [9]?
Its value is 19%.

And the “Population Apoptotic (%)” value [10]?
The value was 48%.

And the “Population Fragmented Nuclei (%)” value [10]?
The value was 36%.

What about the “Population Healthy Nuclei (%)” value [10] of the same compound?
Its value is 44%.

What about the “Population Membrane Permeable-Phenotype (%)” value [10] of the same compound?
The value was 4%.

What about the “Population Mitochondria Different-Phenotype (%)” value [10] of the same compound?
The value was 7%.

What about the “Population Mitotic Cells (%)” value [10] of the same compound?
The value was 51%.

And the “Population Pyknosed Nuclei (%)” value [10]?
Its value is 19%.

And the “Population Tubulin-Different-Phenotype (%)” value [10]?
The value was 55%.

What about the “Population Apoptotic (%)” value [11] of the same compound?
Its value is 60%.

And the “Population Fragmented Nuclei (%)” value [11]?
Its value is 30%.

What about the “Population Healthy Nuclei (%)” value [11] of the same compound?
The value was 60%.

What about the “Population Hoechst High Intensity Objects (%)” value [11] of the same compound?
Its value is 1%.

And the “Population Membrane Permeable-Phenotype (%)” value [11]?
The value was 0%.

And the “Population Mitochondria Different-Phenotype (%)” value [11]?
The value was 1%.

What about the “Population Mitotic Cells (%)” value [11] of the same compound?
The value was 40%.

And the “Population Normal (%)” value [11]?
Its value is 98%.

And the “Population Pyknosed Nuclei (%)” value [11]?
Its value is 8%.

What about the “Population Tubulin-Different-Phenotype (%)” value [11] of the same compound?
The value was 18%.

And the “Population Fragmented Nuclei (%)” value [12]?
The value was 33%.

What about the “Population Healthy Nuclei (%)” value [12] of the same compound?
The value was 51%.

And the “Population Hoechst High Intensity Objects (%)” value [12]?
Its value is 5%.

What about the “Population Membrane Permeable-Phenotype (%)” value [12] of the same compound?
Its value is 6%.

And the “Population Mitochondria Different-Phenotype (%)” value [12]?
The value was 5%.

What about the “Population Mitotic Cells (%)” value [12] of the same compound?
The value was 39%.

And the “Population Normal (%)” value [12]?
Its value is 94%.

And the “Population Pyknosed Nuclei (%)” value [12]?
The value was 15%.

What about the “Population Tubulin-Different-Phenotype (%)” value [12] of the same compound?
The value was 46%.
